Assay results: the M2OR odorant receptor database
Residue numbers refer to the chain shown, from its start.

Assays:
Conditions in all cases: stereoisomer not certain
O4F15 S149F = tested on: T1, O4F15 S149F
T1 sequence (whole entry): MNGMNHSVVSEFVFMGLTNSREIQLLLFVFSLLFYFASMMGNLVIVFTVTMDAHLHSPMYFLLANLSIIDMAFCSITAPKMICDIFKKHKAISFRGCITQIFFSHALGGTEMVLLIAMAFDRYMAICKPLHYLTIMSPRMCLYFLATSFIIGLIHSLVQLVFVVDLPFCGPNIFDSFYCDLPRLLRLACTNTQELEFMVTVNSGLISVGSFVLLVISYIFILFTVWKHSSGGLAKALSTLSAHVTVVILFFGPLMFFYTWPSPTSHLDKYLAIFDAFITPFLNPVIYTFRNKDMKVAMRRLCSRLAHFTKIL
Summary of the method: (§1)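 Whether a receptor–molecule pair is responsive (active) rests on the original authors' judgment that its measured signal was statistically different from baseline. Pairs without that judgment are non-responsive (inactive). Sources used varied assay methods, commonly transient luciferase assays in mammalian cell lines.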

O4F17 [1] = tested on: T2, O4F17
T2 sequence (whole entry): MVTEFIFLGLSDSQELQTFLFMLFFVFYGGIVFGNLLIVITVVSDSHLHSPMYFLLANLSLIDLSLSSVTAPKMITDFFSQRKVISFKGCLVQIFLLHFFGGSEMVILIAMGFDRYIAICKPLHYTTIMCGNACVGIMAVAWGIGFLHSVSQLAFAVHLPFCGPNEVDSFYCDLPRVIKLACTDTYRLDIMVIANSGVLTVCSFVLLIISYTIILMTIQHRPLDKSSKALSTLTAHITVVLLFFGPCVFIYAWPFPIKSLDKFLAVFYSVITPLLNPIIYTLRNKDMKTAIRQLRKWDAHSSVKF
Summary of the method: as §1

O4F17 [2] = tested on: T3, O4F17; remark: listed apart in the source
T3 sequence (whole entry): T2 sequence (whole entry) with E15G, Q293R
Summary of the method: as §1

O4F21 F44L = tested on: T4, O4F21 F44L
T4 sequence (whole entry): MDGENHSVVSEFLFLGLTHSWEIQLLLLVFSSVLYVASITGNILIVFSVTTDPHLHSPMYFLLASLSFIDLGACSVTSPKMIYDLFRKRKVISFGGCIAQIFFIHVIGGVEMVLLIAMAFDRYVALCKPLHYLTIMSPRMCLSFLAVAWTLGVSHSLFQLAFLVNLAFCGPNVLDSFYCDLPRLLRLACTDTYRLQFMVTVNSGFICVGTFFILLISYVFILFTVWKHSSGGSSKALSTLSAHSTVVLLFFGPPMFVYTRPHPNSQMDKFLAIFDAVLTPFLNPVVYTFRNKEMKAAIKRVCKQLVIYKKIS
Summary of the method: as §1

O51A7 E8D = tested on: T5, O51A7 E8D
T5 sequence (whole entry): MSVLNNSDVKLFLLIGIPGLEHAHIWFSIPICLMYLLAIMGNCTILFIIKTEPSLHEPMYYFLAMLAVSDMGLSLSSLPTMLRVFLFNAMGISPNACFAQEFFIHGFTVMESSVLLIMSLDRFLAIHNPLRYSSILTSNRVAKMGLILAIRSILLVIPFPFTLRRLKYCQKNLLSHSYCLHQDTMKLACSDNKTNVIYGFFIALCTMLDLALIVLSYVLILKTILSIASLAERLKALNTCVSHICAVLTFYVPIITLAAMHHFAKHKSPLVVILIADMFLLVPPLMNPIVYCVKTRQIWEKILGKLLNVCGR
Summary of the method: as §1

O51B2 C120R C209S P283S = tested on: T6, O51B2 C120R C209S P283S
T6 sequence (whole entry): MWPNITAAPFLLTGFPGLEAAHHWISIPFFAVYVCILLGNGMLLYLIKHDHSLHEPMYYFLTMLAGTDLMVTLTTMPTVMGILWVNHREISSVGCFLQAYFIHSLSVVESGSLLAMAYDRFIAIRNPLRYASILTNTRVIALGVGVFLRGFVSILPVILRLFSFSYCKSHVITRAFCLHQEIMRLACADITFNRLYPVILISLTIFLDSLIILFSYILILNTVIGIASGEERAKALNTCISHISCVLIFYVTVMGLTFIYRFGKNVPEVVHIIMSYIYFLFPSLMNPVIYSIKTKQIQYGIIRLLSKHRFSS
Summary of the method: as §1

O51B4 M147T = tested on: T7, O51B4 M147T
T7 sequence (whole entry): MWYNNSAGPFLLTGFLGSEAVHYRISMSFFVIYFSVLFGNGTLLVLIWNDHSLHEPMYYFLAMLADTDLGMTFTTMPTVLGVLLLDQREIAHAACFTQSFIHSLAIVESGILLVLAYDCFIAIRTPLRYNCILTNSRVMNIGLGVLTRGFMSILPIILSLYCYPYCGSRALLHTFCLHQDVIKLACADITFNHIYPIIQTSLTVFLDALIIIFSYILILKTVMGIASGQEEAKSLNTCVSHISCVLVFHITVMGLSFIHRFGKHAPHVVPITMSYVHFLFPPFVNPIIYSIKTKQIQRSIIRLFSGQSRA
Summary of the method: as §1

O51B4 = tested on: T8, O51B4
T8 sequence (whole entry): T7 sequence (whole entry) with V36I
Summary of the method: as §1

O51B5 G5S I102T P160L = tested on: T9, O51B5 G5S I102T P160L
T9 sequence (whole entry): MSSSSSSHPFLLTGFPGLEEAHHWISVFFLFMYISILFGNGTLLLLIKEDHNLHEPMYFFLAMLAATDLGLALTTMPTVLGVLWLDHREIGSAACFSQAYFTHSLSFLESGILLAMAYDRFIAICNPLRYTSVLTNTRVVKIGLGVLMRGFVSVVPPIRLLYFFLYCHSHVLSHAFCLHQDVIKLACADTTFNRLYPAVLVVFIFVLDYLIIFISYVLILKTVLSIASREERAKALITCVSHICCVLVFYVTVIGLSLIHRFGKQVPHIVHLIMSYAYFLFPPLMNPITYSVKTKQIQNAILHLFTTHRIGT
Summary of the method: as §1

O51D1 I89V = tested on: T10, O51D1 I89V
T10 sequence (whole entry): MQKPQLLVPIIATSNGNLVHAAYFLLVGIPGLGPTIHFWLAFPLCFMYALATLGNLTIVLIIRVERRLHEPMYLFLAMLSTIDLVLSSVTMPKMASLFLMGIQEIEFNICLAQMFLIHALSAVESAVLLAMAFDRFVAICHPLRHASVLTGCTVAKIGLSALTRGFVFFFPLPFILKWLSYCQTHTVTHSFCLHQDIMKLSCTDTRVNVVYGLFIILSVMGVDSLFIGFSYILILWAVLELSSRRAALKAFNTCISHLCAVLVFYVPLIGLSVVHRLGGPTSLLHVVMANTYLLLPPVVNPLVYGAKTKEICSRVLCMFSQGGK
Summary of the method: as §1

Measured: odorant receptor agonist call;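 also: active if original authors judged signal statistically different from baseline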

CCC1OC(C)=C(O)C1=O (centres undefined)
inactive: all assays above

CC1=NC(C)C(C)S1 (centres undefined)
inactive: all assays above

Cc1cnc(C)c(C)n1
inactive: all assays above

CCCCCCC=CCCC=O
not listed: O4F15 S149F
inactive: all other assays above

CC1=C(O)C(=O)C(C)O1 (centres undefined)
inactive: all assays above

CC1=C(O)C(=O)OC1C (centres undefined)
inactive: all assays above

CCC1OC(=O)C(O)=C1C (centres undefined)
inactive: all assays above

CCCC(S)CCOC(C)=O (centres undefined)
inactive: all assays above
